Assay results taken from ChEMBL document CHEMBL5678798 (Clin Cancer Res, 2009).
Calls of active or inactive are those of the source. No cut-off for these calls is given here.

Assays:
[1] = Antiproliferative activity against IGF1-stimulated mouse NIH-3T3/LISN cells over expressing human IGF1R assessed as reduction in cell viability preincubated for 2 hr followed by IGF1R stimulation and measured after 72 hrs by CellTiter-Glo assay; type: functional, cell-based
Outline: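 NIH-3T3 overexpressing human IGF-IR, kept in DMEM/10% FBS with 500 µg/mL G418. Seeded on collagen-coated 96-well plates and allowed to adhere 24 h. Switched to serum-free medium, compound or DMSO added for 2 h, then IGF-I 30 ng/mL. Incubated 72 h at 37°C. Read by CellTiter-Glo; IC50 by four-parameter fit.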

[2] = biological target: Homeodomain-interacting protein kinase 2 (Homo sapiens) (UniProt Q9H2X6); assay: Inhibition of N-terminal His6-tagged recombinant human HIPK2 (165 to 564 residues) expressed in baculovirus infected Sf21 cells at 3 uM by filter binding assay relative to control
[3] = biological target: Macrophage-stimulating protein receptor (Homo sapiens) (UniProt Q04912); assay: Inhibition of N-terminal GST-tagged recombinant human Ron (983 to end residues) expressed in baculovirus infected Sf21 cells at 0.3 uM by filter binding assay relative to control
Outline: (§1)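 Outsourced single-concentration screen in a commercial panel of 233 protein kinases, run as radiometric filter-binding activity assays. Test agent was tested at 0.3 or 3 µmol/L, as given in each line, from a 10 mmol/L DMSO stock. Activity is expressed as percent inhibition relative to control.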

[4] = tested on: COLO 205; assay: Induction of cell cycle arrest in human COLO 205 cells assessed as cells accumulation at G2 phase at 1 umol/L incubated for 48 hrs by propidium iodide staining based flow cytometric analysis (reference value: 22%); type: functional; settings: dose 1 µmol/L, at 1 µM
Outline: (§2)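 COLO 205, MCF-7 or NCI-H929 cells seeded in 96-well plates overnight at 37°C, then exposed to DMSO or increasing compound concentrations for 24 or 48 h. Fixed and stained with propidium iodide (Vindelov method), then analysed by flow cytometry for sub-G1, G1, S and G2-M fractions. Experiment repeated twice.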

[5] = Inhibition of C-terminal His6-tagged human full length CDK2/N-terminal GST-tagged human full length cyclinA expressed in baculovirus infected Sf21 cells at 3 uM by filter binding assay relative to control; settings: condition cancer
Outline: (§3)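 KinaseProfiler panel of 233 kinases: radiometric filter-binding activity assays with compound at 0.3 or 3 µmol/L. Read-out is percent inhibition.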

[6] = tested on: NCI-H929; assay: Induction of cell cycle arrest in human NCI-H929 cells assessed as cells accumulation at S phase at 1 umol/L incubated for 48 hrs by propidium iodide staining based flow cytometric analysis (reference value: 15%); type: functional; settings: dose 1 µmol/L, at 1 µM; outline: as §2
[7] = tested on: MCF7; assay: Induction of cell cycle arrest in human MCF7 cells assessed as cells accumulation at G2 phase at 1 umol/L incubated for 48 hrs by propidium iodide staining based flow cytometric analysis (reference value: 17%); type: functional; settings: dose 1 µmol/L, at 1 µM; outline: as §2
[8] = tested on: NCI-H929; assay: Induction of cell cycle arrest in human NCI-H929 cells assessed as increase in cells accumulation at G1 phase at 0.03 to 10 uM incubated for 24 to 48 hrs by propidium iodide staining based flow cytometric analysis; type: functional; settings: dose 0.03-10 µM, time lower 24.0 hrs, time upper […]; outline: as §2
[9] = biological target: Mitogen-activated protein kinase 1 (Homo sapiens) (UniProt P28482); assay: Inhibition of N-terminal GST-tagged recombinant human MAPK2 expressed in Escherichia coli at 0.3 uM by filter binding assay relative to control; outline: as §1
[10] = biological target: Vascular endothelial growth factor receptor 3 (Homo sapiens, UniProt P35916); assay: Inhibition of N-terminal GST-tagged recombinant human Flt4 (800 to end residues) expressed in baculovirus infected Sf21 cells by filter binding assay
[11] = biological target: Inhibitor of nuclear factor kappa-B kinase subunit alpha (Homo sapiens, UniProt O15111); assay: Inhibition of IKK1 (unknown origin)
[12] = biological target: Serine/threonine-protein kinase Nek11 (Homo sapiens) (UniProt Q8NG66); assay: Inhibition of 6His-tagged recombinant human full-length NEK11 expressed in baculovirus infected Sf21 cells at 0.3 uM by filter binding assay relative to control; outline: as §3
[13] = Inhibition of […] N-terminal 6His-tagged full length human P110delta/full length human p85beta expressed in baculovirus infected Sf21 cells at 0.3 uM by filter binding assay relative to control; settings: condition cancer
[14] = In vivo inhibition of IGF1R in mouse NIH-3T3/LISN cells implanted in IGF1-stimulated nu/nu CD-1 mouse assessed as reduction in IGF1R phosphorylation at 30 mg/kg, po pretreated for 24 hrs followed by IGF1 stimulation and measured after 10 min […] relative to control; type: functional; settings: 24.17 h, time 1450 min
Outline: (§4)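 Time course: tumor-bearing female nu/nu CD-1 mice, three per group, given a single oral 30 mg/kg dose or vehicle. IGF-I given 10 min before blood and tumor collection at each time point. Tumor phospho-IGF-IR/total IGF-IR measured by capture-plate europium phosphotyrosine assay and expressed as % of ligand-stimulated control.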

[15] = biological target: Mitogen-activated protein kinase 11 (Homo sapiens) (UniProt Q15759); assay: Inhibition of N-terminal GST fusion protein corresponding to full-length human SAPK2b expressed in Escherichia coli at 3 uM by filter binding assay relative to control; outline: as §1
[16] = biological target: MAP kinase-activated protein kinase 5 (Homo sapiens) (UniProt Q8IW41); assay: Inhibition of N-terminal His6-tagged recombinant human full-length PRAK expressed in baculovirus infected Sf21 cells at 3 uM by filter binding assay relative to control
[17] = biological target: Serine/threonine-protein kinase pim-1 (Homo sapiens) (UniProt P11309); assay: Inhibition of N-terminal GST-tagged recombinant human full-length Pim-1 expressed in Escherichia coli cells at 0.3 uM by filter binding assay relative to control; outline: as §1
[18] = biological target: Serine/threonine-protein kinase PAK 1 (Homo sapiens, UniProt Q13153); assay: Inhibition of PAK1 (unknown origin)
[19] = tested on: NIH-3T3/LISN; assay: In vivo inhibition of IGF1R in mouse NIH-3T3/LISN cells implanted in IGF1-stimulated nu/nu CD-1 mouse assessed as reduction in IGF1R phosphorylation at 30 mg/kg, po pretreated for 48 to 72 hrs followed by IGF1 stimulation and measured after 10 min by […] relative to control; type: functional, organism-based; settings: time 2880-4330 min; outline: as §4
[20] = biological target: Glycogen synthase kinase-3 alpha (Homo sapiens) (UniProt P49840); assay: Inhibition of N-terminal His6-tagged recombinant human GSK3alpha (2 to end residues) expressed in Sf21 cells at 0.3 uM by filter binding assay relative to control
[21] = biological target: Insulin receptor (Mus musculus) (UniProt P15208); settings: CD-1, dose >= 30.0 mg/kg, route po, time 4.25 hrs
[22] = biological target: PAS domain-containing serine/threonine-protein kinase (Homo sapiens, UniProt Q96RG2); assay: Inhibition of human PASK by filter binding assay

Chain of Glycogen synthase kinase-3 alpha (Homo sapiens) (P49840 2-483 limits assumed): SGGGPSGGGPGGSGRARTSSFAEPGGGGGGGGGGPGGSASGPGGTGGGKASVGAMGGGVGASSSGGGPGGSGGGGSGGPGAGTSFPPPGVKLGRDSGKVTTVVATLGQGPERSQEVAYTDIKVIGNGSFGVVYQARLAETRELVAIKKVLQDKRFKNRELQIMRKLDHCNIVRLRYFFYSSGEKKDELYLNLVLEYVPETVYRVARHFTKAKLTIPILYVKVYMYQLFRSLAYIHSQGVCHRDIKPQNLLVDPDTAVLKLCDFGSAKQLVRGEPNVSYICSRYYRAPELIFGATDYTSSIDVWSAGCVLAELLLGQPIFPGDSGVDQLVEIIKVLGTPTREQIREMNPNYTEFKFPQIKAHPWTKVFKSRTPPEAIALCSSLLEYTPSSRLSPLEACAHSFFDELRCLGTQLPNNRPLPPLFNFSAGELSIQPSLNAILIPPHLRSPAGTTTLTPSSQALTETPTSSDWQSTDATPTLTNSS
Chain of Mitogen-activated protein kinase 11 (Homo sapiens) (Q15759 whole entry, the tested form may be a part): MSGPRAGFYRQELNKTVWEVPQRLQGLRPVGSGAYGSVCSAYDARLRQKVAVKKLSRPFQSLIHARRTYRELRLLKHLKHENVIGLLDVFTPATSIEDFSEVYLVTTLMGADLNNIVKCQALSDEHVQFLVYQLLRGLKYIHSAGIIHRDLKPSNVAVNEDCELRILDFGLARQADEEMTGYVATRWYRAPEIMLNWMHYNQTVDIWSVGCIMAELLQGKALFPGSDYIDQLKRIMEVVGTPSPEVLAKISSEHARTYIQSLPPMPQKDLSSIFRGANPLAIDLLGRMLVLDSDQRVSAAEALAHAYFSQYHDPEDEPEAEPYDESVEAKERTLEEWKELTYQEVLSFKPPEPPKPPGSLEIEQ
Chain of Inhibitor of nuclear factor kappa-B kinase subunit alpha (O15111 whole entry): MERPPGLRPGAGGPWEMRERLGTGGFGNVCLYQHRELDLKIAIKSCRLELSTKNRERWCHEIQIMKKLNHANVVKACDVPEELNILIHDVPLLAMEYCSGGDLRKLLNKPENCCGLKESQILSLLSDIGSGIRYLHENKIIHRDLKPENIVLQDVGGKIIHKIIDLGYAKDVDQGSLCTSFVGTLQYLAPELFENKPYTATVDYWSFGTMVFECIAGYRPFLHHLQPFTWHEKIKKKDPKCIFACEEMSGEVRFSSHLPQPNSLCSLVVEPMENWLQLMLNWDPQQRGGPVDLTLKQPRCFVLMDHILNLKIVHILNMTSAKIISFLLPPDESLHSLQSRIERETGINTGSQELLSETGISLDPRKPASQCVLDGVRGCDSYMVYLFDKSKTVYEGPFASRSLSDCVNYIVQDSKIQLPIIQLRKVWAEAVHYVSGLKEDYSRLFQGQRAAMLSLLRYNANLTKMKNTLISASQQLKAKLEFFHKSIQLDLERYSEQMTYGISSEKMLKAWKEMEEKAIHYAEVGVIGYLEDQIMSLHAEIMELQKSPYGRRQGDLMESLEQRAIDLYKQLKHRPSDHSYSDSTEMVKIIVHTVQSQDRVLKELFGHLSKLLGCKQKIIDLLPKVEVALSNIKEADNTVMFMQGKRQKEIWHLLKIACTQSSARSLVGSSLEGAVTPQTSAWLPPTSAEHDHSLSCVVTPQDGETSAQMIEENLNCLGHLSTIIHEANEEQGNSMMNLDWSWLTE
Chain of Mitogen-activated protein kinase 1 (Homo sapiens) (P28482 whole entry): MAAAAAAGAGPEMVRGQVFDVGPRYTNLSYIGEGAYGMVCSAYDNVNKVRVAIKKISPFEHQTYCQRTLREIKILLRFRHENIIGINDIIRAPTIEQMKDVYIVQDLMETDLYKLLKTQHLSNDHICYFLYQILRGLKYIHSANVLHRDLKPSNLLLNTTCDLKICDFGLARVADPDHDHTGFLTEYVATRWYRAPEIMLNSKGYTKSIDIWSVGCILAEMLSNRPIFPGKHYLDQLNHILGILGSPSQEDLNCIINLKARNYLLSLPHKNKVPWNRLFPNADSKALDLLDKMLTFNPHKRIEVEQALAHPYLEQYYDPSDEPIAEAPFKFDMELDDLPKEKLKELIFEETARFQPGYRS
Chain of Serine/threonine-protein kinase PAK 1 (Q13153 whole entry): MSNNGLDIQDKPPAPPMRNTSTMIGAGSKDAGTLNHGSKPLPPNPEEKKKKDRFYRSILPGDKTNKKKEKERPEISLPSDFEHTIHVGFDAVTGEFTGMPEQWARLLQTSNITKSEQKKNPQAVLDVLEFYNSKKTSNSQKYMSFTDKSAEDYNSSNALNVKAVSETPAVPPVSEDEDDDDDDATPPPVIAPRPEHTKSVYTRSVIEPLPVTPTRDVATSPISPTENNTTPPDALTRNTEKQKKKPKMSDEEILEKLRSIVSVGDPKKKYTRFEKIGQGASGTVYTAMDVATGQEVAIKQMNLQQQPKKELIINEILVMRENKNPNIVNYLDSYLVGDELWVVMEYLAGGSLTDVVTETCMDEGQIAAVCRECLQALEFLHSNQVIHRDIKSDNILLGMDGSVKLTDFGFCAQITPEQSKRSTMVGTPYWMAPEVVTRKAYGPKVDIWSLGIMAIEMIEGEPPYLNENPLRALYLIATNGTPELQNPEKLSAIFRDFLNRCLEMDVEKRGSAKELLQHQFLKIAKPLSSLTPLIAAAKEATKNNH
Chain of Macrophage-stimulating protein receptor (Homo sapiens) (Q04912 25-304 limits assumed): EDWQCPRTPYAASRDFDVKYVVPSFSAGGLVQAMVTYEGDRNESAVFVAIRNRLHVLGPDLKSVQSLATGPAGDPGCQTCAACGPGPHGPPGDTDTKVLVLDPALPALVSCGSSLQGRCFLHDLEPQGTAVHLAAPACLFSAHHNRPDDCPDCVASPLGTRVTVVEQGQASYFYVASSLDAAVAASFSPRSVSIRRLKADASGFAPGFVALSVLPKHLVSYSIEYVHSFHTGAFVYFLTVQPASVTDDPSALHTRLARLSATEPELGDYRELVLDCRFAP
Chain of Macrophage-stimulating protein receptor (Homo sapiens) (Q04912 310-1400 limits assumed): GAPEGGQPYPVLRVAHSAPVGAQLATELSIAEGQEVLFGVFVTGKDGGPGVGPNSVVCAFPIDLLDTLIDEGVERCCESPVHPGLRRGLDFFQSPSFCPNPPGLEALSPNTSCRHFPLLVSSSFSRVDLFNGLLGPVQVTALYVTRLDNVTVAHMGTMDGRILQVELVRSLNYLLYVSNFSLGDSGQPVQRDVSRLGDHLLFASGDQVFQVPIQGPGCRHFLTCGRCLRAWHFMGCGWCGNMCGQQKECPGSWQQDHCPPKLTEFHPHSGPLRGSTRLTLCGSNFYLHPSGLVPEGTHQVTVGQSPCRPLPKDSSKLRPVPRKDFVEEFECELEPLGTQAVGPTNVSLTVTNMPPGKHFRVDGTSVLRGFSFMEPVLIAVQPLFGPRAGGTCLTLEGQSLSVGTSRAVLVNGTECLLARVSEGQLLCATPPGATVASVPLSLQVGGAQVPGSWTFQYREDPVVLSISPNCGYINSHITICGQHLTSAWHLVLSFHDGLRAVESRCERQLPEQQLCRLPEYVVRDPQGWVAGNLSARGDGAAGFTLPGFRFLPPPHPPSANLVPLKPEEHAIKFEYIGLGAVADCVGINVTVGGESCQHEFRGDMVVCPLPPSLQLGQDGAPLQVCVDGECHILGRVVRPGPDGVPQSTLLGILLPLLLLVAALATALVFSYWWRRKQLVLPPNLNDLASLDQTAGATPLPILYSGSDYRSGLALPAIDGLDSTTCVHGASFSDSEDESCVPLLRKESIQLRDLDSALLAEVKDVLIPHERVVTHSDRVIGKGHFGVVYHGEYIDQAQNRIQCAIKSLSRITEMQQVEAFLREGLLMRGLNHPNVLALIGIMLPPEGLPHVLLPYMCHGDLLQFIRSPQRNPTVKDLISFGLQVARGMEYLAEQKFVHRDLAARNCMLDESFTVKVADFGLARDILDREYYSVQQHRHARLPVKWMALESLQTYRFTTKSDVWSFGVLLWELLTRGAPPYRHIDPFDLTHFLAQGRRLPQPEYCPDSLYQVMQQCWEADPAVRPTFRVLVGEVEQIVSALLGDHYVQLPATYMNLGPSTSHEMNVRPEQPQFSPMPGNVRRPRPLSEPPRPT
Chain of Serine/threonine-protein kinase pim-1 (Homo sapiens) (P11309 whole entry, looked up): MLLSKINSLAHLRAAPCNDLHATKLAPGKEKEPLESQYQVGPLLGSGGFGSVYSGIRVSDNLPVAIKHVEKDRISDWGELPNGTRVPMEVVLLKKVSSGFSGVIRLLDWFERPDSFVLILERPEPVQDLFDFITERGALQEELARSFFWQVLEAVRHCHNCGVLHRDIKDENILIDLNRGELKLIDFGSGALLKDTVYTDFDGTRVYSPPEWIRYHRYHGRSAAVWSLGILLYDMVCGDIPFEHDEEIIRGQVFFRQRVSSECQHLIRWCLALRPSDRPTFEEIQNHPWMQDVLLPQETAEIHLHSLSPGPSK
Chain of Serine/threonine-protein kinase Nek11 (Homo sapiens) (Q8NG66 whole entry): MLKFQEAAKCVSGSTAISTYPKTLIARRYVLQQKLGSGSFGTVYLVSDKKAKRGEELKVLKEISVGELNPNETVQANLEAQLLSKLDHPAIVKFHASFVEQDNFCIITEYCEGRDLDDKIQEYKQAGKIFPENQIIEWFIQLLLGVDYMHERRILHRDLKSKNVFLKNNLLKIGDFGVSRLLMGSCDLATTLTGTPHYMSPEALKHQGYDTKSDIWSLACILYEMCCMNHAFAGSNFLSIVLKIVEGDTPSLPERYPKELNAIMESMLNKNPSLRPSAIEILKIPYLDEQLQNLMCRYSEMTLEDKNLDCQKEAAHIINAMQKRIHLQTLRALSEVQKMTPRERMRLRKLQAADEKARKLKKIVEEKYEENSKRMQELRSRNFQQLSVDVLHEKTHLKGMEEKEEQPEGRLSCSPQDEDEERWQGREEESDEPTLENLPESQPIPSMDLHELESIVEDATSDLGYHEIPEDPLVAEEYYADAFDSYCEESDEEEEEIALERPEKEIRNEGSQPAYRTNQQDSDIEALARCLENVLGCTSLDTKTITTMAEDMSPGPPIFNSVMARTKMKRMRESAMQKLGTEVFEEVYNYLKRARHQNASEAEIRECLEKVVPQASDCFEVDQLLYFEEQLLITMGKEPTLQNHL

With `CCc1cc(Nc2nccc(-c3c(-c4ccc(OC)c(C(=O)Nc5c(F)cccc5F)c4)nc4ccccn34)n2)c(OC)cc1N1CCC(N2CCN(S(C)(=O)=O)CC2)CC1` the IC50 [1] was 0.06 µM, the inhibition [2] was 4% and the inhibition [3] was -8%. The Activity [4] was 12%, the inhibition at 3 µM [5] was 8% and the Activity [6] was 3%. The Activity [7] was 11%, the Activity [8] was “Active” and the inhibition [9] was -10%. The IC50 [10] was 0.159 µM, the IC50 [11] was 13 µM and the inhibition [12] was -8%. The inhibition at 0.3 µM [13] was 1%, the inhibition in vivo at 30 mg/kg [14] was 76% and the inhibition [15] was 11%. The inhibition [16] was 35%, the inhibition [17] was -8% and the IC50 [18] was over 10 µM. The inhibition [19] was “inactive”, the inhibition [20] was -10% and the inhibition [21] was “Dose-Dependent Effect”. The IC50 [22] was 4.34 µM.
